According to ChEMBL document CHEMBL1926538, “3,5-Disubstituted-thiazolidine-2,4-dione analogs as anticancer agents: design, synthesis and biological characterization” (Eur J Med Chem, 2012):
Calls of active or inactive are those of the source. The rule behind the calls is not given here.

How the values were obtained:
[1] = target: MAP kinase p38 (Homo sapiens) (UniProt O15264+Q15759+Q16539+P53778); assay: Inhibition p38 phosphorylation in human U937 cells at 1 to 10 uM after 1 hr by Western blot analysis; type: cell-based; details: U-937
Method in brief: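 p38 blot in U937: cells at 5 × 10⁵/mL in RPMI 1640 plus 10% FBS, exposed 1 h, sonicated in SDS sample buffer containing phosphatase inhibitors, boiled; immunoblot with primary antibody overnight at 4 °C, HRP secondary, chemiluminescent detection.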

[2] = tested on: U-937; assay: Induction of apoptosis in human U937 cells assessed as late apoptotic cells at 3 uM after 18 hrs by annexinV-propidium iodide staining-based flow cytometric analysis (reference value: 7.8%); type: functional
[3] = target: Phosphatidylinositol 4,5-bisphosphate 3-kinase catalytic subunit alpha isoform (Homo sapiens) (UniProt P42336); assay: Inhibition of PI3Kalpha at 10 uM
[4] = target: Mitogen-activated protein kinase 1 (Homo sapiens) (UniProt P28482); assay: Inhibition of Erk2 at 10 uM
[5] = target: Ribosomal protein S6 kinase alpha-5 (Homo sapiens) (UniProt O75582); assay: Inhibition of MSK1 at 10 uM
[6] = target: RAF proto-oncogene serine/threonine-protein kinase (Homo sapiens) (UniProt P04049); assay: Inhibition of Raf-mediated ERK phosphorylation in human DU145 cells at 10 to 20 uM after 24 hrs by Western blot analysis; type: cell-based; details: DU-145
Method in brief: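 Cells in RPMI 1640 with 10% heat-inactivated FBS, 37 °C, 5% CO2; treated in growing medium (DU145 24 h; U937 1 h at 5 × 10⁵/mL). Lysed by sonication in SDS sample buffer with protease inhibitors plus 1 mM orthovanadate and pyrophosphate, boiled 5 min. Blots blocked in 5% milk, primary antibodies 1:1000 overnight at 4 °C, HRP secondary 1:2000, chemiluminescence; α-tubulin loading control.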

Sequence of Phosphatidylinositol 4,5-bisphosphate 3-kinase catalytic subunit alpha isoform (Homo sapiens) (P42336 whole entry, canonical isoform): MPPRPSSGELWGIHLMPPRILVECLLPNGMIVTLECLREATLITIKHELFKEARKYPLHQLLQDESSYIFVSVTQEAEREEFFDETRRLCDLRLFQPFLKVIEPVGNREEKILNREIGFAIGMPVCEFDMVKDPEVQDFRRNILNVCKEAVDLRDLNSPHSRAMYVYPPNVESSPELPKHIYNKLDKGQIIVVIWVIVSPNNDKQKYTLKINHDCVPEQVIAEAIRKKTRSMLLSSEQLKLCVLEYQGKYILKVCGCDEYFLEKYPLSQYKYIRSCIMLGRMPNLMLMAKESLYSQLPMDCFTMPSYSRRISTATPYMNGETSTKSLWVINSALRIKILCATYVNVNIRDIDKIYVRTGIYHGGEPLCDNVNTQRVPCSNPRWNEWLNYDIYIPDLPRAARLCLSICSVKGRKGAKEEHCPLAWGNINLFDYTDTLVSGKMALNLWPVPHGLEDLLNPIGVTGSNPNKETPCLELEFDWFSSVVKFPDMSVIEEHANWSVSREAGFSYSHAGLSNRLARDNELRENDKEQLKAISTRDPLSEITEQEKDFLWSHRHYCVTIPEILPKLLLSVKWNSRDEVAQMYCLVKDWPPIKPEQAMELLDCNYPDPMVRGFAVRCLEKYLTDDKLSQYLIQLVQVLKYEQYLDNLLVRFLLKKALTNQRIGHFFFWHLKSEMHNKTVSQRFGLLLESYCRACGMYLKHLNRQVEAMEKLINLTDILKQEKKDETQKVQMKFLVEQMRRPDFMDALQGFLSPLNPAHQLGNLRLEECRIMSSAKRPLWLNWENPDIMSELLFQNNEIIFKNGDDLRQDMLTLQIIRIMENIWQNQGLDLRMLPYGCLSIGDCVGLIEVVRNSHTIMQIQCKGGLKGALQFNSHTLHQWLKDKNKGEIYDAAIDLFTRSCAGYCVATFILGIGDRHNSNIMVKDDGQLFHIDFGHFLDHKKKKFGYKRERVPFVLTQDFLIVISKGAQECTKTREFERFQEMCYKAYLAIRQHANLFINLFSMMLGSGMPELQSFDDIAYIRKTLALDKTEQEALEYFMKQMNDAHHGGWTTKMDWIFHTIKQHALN
Sequence of RAF proto-oncogene serine/threonine-protein kinase (Homo sapiens) (P04049 whole entry): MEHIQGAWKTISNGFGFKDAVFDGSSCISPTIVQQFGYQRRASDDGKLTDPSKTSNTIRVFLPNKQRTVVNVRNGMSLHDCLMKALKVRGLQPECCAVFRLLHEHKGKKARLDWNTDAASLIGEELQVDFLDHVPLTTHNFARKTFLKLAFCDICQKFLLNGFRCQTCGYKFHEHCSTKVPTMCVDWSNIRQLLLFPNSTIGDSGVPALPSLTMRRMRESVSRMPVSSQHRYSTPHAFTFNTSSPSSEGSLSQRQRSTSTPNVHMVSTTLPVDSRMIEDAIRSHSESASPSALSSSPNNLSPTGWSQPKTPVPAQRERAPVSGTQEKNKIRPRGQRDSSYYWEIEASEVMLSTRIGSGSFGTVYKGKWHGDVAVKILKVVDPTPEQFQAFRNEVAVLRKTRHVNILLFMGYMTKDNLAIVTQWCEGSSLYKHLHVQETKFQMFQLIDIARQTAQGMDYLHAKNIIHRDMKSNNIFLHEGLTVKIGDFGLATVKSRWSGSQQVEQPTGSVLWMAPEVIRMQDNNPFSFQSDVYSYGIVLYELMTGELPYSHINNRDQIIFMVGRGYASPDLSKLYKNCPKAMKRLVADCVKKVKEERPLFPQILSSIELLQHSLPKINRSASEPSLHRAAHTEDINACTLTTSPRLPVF
Sequence of Mitogen-activated protein kinase 1 (Homo sapiens) (P28482 whole entry): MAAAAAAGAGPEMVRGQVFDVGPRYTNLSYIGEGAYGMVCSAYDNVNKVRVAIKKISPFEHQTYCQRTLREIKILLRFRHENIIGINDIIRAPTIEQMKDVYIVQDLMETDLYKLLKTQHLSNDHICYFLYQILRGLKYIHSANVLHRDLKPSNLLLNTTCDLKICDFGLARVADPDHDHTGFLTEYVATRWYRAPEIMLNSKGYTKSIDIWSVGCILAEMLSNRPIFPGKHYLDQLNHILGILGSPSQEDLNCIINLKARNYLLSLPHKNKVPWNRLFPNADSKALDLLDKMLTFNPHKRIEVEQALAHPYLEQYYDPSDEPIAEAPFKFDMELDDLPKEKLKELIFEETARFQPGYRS
Sequence of Ribosomal protein S6 kinase alpha-5 (Homo sapiens) (O75582 whole entry, looked up): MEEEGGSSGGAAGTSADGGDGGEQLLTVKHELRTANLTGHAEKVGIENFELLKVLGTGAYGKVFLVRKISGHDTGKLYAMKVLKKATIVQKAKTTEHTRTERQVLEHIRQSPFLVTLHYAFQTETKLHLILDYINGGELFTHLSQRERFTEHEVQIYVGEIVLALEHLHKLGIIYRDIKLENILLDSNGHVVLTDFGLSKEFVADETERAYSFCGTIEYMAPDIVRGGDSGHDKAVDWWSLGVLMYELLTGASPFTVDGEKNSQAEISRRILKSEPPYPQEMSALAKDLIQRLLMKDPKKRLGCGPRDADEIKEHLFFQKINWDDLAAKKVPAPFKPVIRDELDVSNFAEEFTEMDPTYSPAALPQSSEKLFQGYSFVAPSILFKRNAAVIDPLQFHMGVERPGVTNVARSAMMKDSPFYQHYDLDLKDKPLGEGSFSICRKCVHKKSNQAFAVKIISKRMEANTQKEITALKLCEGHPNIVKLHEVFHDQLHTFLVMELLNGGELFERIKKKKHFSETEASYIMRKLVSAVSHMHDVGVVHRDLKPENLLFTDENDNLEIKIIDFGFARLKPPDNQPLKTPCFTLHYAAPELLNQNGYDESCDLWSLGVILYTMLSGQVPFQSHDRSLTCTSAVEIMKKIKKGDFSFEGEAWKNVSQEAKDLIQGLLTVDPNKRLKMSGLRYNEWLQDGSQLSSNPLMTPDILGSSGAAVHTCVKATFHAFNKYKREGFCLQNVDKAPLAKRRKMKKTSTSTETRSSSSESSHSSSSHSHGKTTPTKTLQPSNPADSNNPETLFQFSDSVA

## NCCN1C(=O)S/C(=C\CCC2CCCCC2)C1=O
[1]
  inhibition: inactive
[2]
  Activity: 5.7%
[3]
  inhibition: 45%
[4]
  inhibition: 11%
[5]
  inhibition: 6%
[6]
  inhibition: Active
